Compounds with a hit are over-represented: about 5.1% of the library has one in this group of screens.
STAT3 act-1: activators of IL-6 induced STAT3 signaling; AID 871; U3A cells, IL-6 STAT3-luciferase reporter, luminescence; 100% = signal with IL-6 EC80 alone; activation (% of control), % at 5.6 µM; actives 0.91% (n = 190,000);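 active = activation above the screen-wide mean of compound activation plus 3 SD, cut at about 130% in these data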
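Material: STAT3-luciferase reporter U3A cells; Probe or stimulus: IL-6 (33 ng/mL); Incubation: compound pre-incubation 1 h before IL-6, then 6 h stimulation at 37 °C; Technique: luminescence from STAT3-driven luciferase reporter; Evaluation: % activation versus median of IL-6-stimulated wells; Controls: IL-6-only high control.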
STAT1 act-1: increases IFN-gamma driven STAT1 reporter signal; activation (% of control), % at 5.5 µM; AID 932; NIH 3T3 STAT1-luciferase reporter, luminescence; 100% = IFN-gamma alone, no compound; actives 2.6% (n = 200,000);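 active = activation above the screen-wide mean activation plus 3 SD, cut at about 130% in these data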
STAT1 blocker: reduces IFN-gamma driven STAT1 reporter signal; NIH 3T3 STAT1-luciferase reporter, luminescence; AID 920; inhibition, % at 5.5 µM; actives 0.35% (n = 200,000);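 active = inhibition above a set limit, the mean inhibition across all tested compounds plus 3 SD, cut at about 34% in these data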
NF-kB expr up: NF-kB expression increase, human neuronal cells | NF-kB reporter expression; hits give high values | fold change at 12.5 µM | actives 1.6% (n = 190,000) | AID 1239; in the data active = fold change above about 3.3
APP 5'UTR act: activates APP 5'UTR luciferase reporter | SH-SY5Y APP 5'UTR luciferase reporter, luminescence; zero percent = DMSO vehicle wells | activation, % at 2 µM | actives 1% (n = 190,000) | AID 1276;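 active = activation above a set limit, based on mean plus 3 SD of controls, cut at about 140% in these data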
STAT3 inh: inhibitors of IL-6 induced STAT3 signaling; U3A cells, IL-6 STAT3-luciferase reporter, luminescence; host cell line lacks STAT1; inhibition, % at 5.5 µM; actives 0.89% (n = 190,000); AID 862;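 active = inhibition above the mean inhibition across all screened compounds plus 3 SD, cut at about 44% in these data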
STAT3 act-2: confirmation of STAT3 signaling activators | shares compounds with STAT3 act-1 | actives 64% (n = 1,200) | potentiation (% of control), % at 5.7 µM | U3A STAT3-luciferase reporter, IL-6 potentiation, luminescence; U3A cells lack STAT1; 100 means same as IL-6 alone | AID 1267;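 active = percent activation of the STAT3 luciferase reporter above a set limit taken from the earlier primary screen, cut at about 130% in these data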
NFkB act 2: activates NF-kappaB, counter-screen to STAT3 activators; AID 1309; actives 11% (n = 1,200); shares compounds with STAT3 act-1; human cells, NF-kappaB reporter activation; activation (% of control), % at 5.7 µM; in the data active = activation above about 120%;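 also: reporter induced by TNF-alpha stimulation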
STAT1 act-2: activates STAT1, counter-screen to STAT3 activators | shares compounds with STAT3 act-1 | activation (% of control), % at 5.7 µM | NIH 3T3 STAT1-luciferase reporter, IFN-gamma, luminescence | actives 13% (n = 1,200);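 active = activation above the solvent-only control well mean plus 3 SD, set per screening run, cut at about 120% in these data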
Large screens that a line does not name were inactive (follow-up assays come after a bar, where shown).

CCOCC(=O)N1CCc2ccccc21	STAT3 act-1 151 | STAT3 act-2 139 | NFkB act 2 inactive | STAT1 act-2 inactive
O=C1C(Cl)=C(N2CCN(c3ccccc3[N+](=O)[O-])CC2)C(=O)c2ccccc21	STAT3 act-1 144.8 | STAT3 act-2 134.8 | NFkB act 2 inactive | STAT1 act-2 inactive
O=C(NCC1CCCO1)c1ccc(COc2ccc(F)cc2)o1 (centres undefined)	STAT3 act-1 138 | STAT3 act-2 inactive | NFkB act 2 inactive | STAT1 act-2 inactive
N#CC(Cc1ccccc1OC(F)F)c1nc2ccccc2[nH]1 (centres undefined)	none
COCCSc1ccccc1C(=O)NCCc1ccccc1	STAT3 act-1 138 | STAT3 act-2 149 | NFkB act 2 inactive | STAT1 act-2 inactive
Cc1ccc(NC(=O)CSCC(=O)O)cc1	none
Oc1ccccc1/C=C/c1noc(-c2ccccc2O)n1	STAT3 act-1 142 | STAT3 act-2 169 | NFkB act 2 inactive | STAT1 act-2 inactive
Cc1ccc(Nc2nc(N)nc(CSCCO)n2)cc1	none
CCc1ccc(/C(C)=N\Nc2ccc([N+](=O)[O-])cc2)cc1	none
Cn1c(SCC(=O)Nc2ccc3cn[nH]c3c2)nnc1-c1cccs1	STAT3 act-1 162 | STAT3 act-2 149 | NFkB act 2 inactive | STAT1 act-2 inactive
CC(C)C1NC(=S)N(Cc2ccccc2)C1=O (centres undefined)	STAT3 act-1 142 | STAT3 act-2 inactive | NFkB act 2 inactive | STAT1 act-2 inactive
Cc1cc(C)n2cc(CSCc3ccco3)nc2n1	none
Cn1c(/N=C/c2cccs2)nc2ccccc21	STAT3 act-1 147 | STAT3 act-2 inactive | NFkB act 2 inactive | STAT1 act-2 inactive
C(=N\c1nccs1)/c1c[nH]c2ccccc12	STAT3 act-1 167.2 | STAT3 act-2 inactive | NFkB act 2 inactive | STAT1 act-2 inactive
CCCN1CCc2c(sc(NC(=S)NC(=O)c3ccccc3)c2C#N)C1	none
Cc1cc(-c2ccc(Cl)cc2)c(C#N)c(N)n1	STAT3 act-1 147.8 (no result: APP 5'UTR act) | STAT3 act-2 140.4 | NFkB act 2 inactive | STAT1 act-2 inactive
CCOCCCNC(=O)C(NC(=O)Cc1c[nH]c2ccccc12)c1ccccc1 (centres undefined)	STAT3 act-1 144 | STAT3 act-2 135 | NFkB act 2 inactive | STAT1 act-2 inactive
FC(F)(F)c1cccc(-c2ccc(-c3csnn3)o2)c1	none
O=C(O)c1cccc(Cn2c(Cl)c(/C=N/Nc3ccccc3)sc2=O)c1	none
Cc1ccccc1NC(=O)N1CCCC(c2nc(-c3ccc(F)cc3)no2)C1 (centres undefined)	none
O=S(=O)(/C=C/c1ccccc1)N1CCN(c2nc(-c3cccnc3)nc3ccccc23)CC1	none
CCc1ccc(CNC(=O)C(=O)NCC2CCCO2)cc1 (centres undefined)	none
O=C1C2CC=CCC2C(=O)N1c1ccc(NCCc2ccc(O)cc2)c([N+](=O)[O-])c1 (centres undefined)	none
O=C(Cc1c[nH]c2ccccc12)NCc1ccc2c(c1)OCO2	STAT3 act-1 138 | STAT3 act-2 137 | NFkB act 2 inactive | STAT1 act-2 inactive
CSc1nc2ccc(NC(=O)C3=NNC(=O)CC3)cc2s1	STAT3 act-1 141.3 | STAT3 act-2 150.8 | NFkB act 2 inactive | STAT1 act-2 inactive
COc1ccc(C(=O)N/N=C(\CCC(=O)O)c2ccc(C(C)(C)C)cc2)cc1OC	none
CCN(CC)C(=O)N1CCc2ccccc21	STAT3 act-1 146 | STAT3 act-2 151 | NFkB act 2 inactive | STAT1 act-2 inactive

Screening results (PubChem)
